In brackets after ≈: the same amount, converted by molar mass.
Legend:
[1] = tested on: B. subtilis strain BS1048 (RpoC-GFP); assay: Confocal fluorescence microscopy of GFP-tagged RNAP; type: cell-based; conditions: 8e added at ½ MIC, 15 min
Procedure, shortened: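 BS1048 (RpoC-GFP) was plated on LB agar. […] 2.5 μL of culture was mounted on a fresh 1.2% agarose pad under a coverslip. Imaging used a confocal microscope with a 63×/1.3 oil objective and a mercury metal halide lamp.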

S. aureus ATCC 29213 = assay: Cell content quantification; type: cell-based, Staphylococcus aureus; conditions: ¼ and ⅛ MIC, versus untreated control
Procedure, shortened: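 S. aureus ATCC 29213 master culture was started at OD600 0.1 with shaking at 175 rpm, 37 °C. At OD600 0.2 (early log) it was split and dosed at ¼ and ⅛ MIC, with a drug-free control. Cells were harvested when the control reached OD600 0.6; other samples were taken at volumes adjusted to an OD600 equivalent of 0.6. 3 mL was pelleted at 5000 × g, 5 min, 4 °C, and DNA/RNA/protein co-extracted with a kit. DNA and RNA were read by fluorometric broad-range assays, protein by BCA. Triplicate.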

[2] = tested on: S. saprophyticus ATCC 15305; assay: MIC by broth microdilution; type: cell-based; conditions: Staphylococcus saprophyticus, ATCC15305, read-out: MIC SSAP
Procedure, shortened: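 Broth microdilution per CLSI in cation-adjusted Mueller-Hinton broth (Staphylococcus spp.). Two-fold serial dilutions ran from 256 to 0.5 μg/mL, with an inoculum of ~5 × 10^5 CFU/mL. Plates were read after 20 h at 37 °C. MIC = lowest concentration with no observable growth.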

O=C(O)c1ccc(C(F)(F)F)cc1C(=O)c1ccc(Sc2ccc(Cl)c(Cl)c2)c([N+](=O)[O-])c1 [8e, 2-(4-((3,4-Dichlorophenyl)thio)-3-nitrobenzoyl)-4-(trifluoromethyl)benzoic acid]
Localization of GFP-tagged RNAP fluorescence [1]: delocalized from the nucleoid | Total RNA levels (S. aureus ATCC 29213): reducing the total levels of staphylococcal RNA in a dose-dependent manner | Total levels of DNA (S. aureus ATCC 29213): largely unaffected | Total levels of protein (S. aureus ATCC 29213): reduced the total levels of protein | MIC [2]: 0.5 to 1 µg/mL (≈ 0.968 to 1.94 µM)

CO[C@H]1/C=C/O[C@@]2(C)Oc3c(C)c(O)c4c(O)c(c(/C=N/N5CCN(C)CC5)c(O)c4c3C2=O)NC(=O)/C(C)=C\C=C\[C@H](C)[C@H](O)[C@@H](C)[C@@H](O)[C@@H](C)[C@H](OC(C)=O)[C@@H]1C [rifampicin, reference compound]
Total RNA levels (S. aureus ATCC 29213): significantly reduced | Total levels of DNA (S. aureus ATCC 29213): largely unaffected

From article PMC7680358 (European journal of medicinal chemistry, 2020)
